# Hits are enriched below; roughly 2.1% of the tested compounds scored in any of these assays.
# Runt-CBFb FRET: inhibitors of human RUNX1 Runt domain binding to CBFb; Cerulean-Runt/Venus-CBFb FRET ratio 530/480, 1 h; inhibition, % at 20 µM; 220,000 compounds, 0.46% hits; AID 1496;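 active = inhibition over about 50% at 20 µM in the single-dose screen, limit read from the data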;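 note: 0% = DMSO wells and 100% = excess unlabeled CBFb competitor control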
# Target sequence (Q01196 whole entry, looked up, the tested form may be a part): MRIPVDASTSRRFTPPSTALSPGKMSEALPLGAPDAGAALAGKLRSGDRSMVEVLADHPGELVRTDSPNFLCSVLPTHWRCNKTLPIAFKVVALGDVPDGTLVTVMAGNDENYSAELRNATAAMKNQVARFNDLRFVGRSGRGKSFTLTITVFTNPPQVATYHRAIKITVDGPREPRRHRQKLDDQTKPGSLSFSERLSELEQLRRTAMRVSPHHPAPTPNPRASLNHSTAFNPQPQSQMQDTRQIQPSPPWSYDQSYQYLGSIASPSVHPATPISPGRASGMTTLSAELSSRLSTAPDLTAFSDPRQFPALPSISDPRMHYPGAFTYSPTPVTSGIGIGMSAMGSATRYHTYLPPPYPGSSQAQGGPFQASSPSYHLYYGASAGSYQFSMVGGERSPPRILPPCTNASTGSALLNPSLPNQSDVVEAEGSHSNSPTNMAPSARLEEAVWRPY
# Target sequence (Q13951 whole entry, looked up, the tested form may be a part): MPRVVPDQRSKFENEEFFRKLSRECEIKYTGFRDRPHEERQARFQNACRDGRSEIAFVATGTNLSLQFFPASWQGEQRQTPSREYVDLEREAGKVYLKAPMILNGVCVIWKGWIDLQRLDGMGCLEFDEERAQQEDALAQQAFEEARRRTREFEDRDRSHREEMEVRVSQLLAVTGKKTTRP
#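 Doses: 20 µM compound in 1% DMSO | Material: Cerulean-labeled Runt domain protein | Amount: Each fluorescent fusion protein 100 nM | Schedule: Two 1 h room-temperature incubations shielded from light | Measured by: FRET fluorescence | Evaluation: Loss of energy transfer signal | Controls: Unlabeled CBFb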
# RanGTP-Imp inh: inhibitors of RanGTP-importin-beta interaction, primary screen, biochemical, FRET, CFP-Ran, YFP-importin-beta, homogeneous | cell-free CFP-Ran/YFP-importin-beta FRET ratio | inhibition, % (concentration not given with the values) | 300,000 compounds, 1.1% hits | AID 2216;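 active = more than half of the replicate wells show a fall in the fluorescence ratio signal beyond about 16%, limit read from the data, passing the limit was not always enough; inconclusive = exactly half of the replicate wells pass the set limit; inactive = fewer than half of replicates pass the limit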;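 note: 0% = DMSO wells and 100% = Ran loaded with GDP instead of GTP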
# Hck Nef HTS: blocks Nef-activated human Hck kinase. inhibition, % at 20 µM. 220,000 compounds, 0.68% hits. P08631. Recombinant Hck-YEEI plus Nef, Z-Lyte FRET kinase assay;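 active = Hck-Nef kinase inhibition above about 50%, limit read from the data; inactive = inhibition below that limit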;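 note: 0% = DMSO with Hck plus Nef and 100% = Hck alone without Nef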
# Pemphigus Ab inh: blocks pemphigus antibody binding to human desmoglein-3. P32926. DSG3-coupled beads, scFv-anti-DSG3-GFP binding, flow cytometry; active compounds read low. binding (percent of control), % at 10 µM. 310,000 compounds, 0.48% hits. AID 588358;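 active = binding more than 3 SD below its plate's average and above zero; inconclusive = below that plate limit but binding exactly zero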;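 note: hits lower antibody fragment binding to DSG3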
# pCIP destab: compounds decreasing mouse p/CIP protein stability; Q05BA5; AID 1984; decrease of EGFP signal, % at 10 µM; F442A p/CIP-EGFP cells, EGFP fluorescence, 16 h; 290,000 compounds, 0.01% hits;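 active = EGFP signal decrease of at least 30% at 10 µM or well 3 SD below plate mean, unless failing retest; inactive = the rest, including hits failing retest or dose response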
# Runt-SMMHC FRET: inhibitors of human RUNX1 Runt domain binding to CBFb-SMMHC; Cerulean-Runt/Venus-CBFb-SMMHC FRET ratio 530/480, 1 h; inhibition, % at 20 µM; 220,000 compounds, 0.74% hits; AID 1434;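 active = mean inhibition across duplicate retests at 20 µM reaching about 50%, limit read from the data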;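 note: 0% = DMSO wells and 100% = wells with excess untagged CBFb-SMMHC; inhibitors lower the FRET ratio by blocking Runt binding to CBFb-SMMHC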
# An asterisk follows results filed as active; ? = inconclusive; . = not tested or not shown.
SMILES,Runt-CBFb FRET,RanGTP-Imp inh,Hck Nef HTS,Pemphigus Ab inh,pCIP destab,Runt-SMMHC FRET
CN(C)c1ccc(/C=C(\Cl)c2nc3ccccc3s2)cc1,39.3,.,5.7,128.6,-10.3,80.7*
CCOC(=O)C1=C(C)NC2=C(C(=O)CC(C)(C)C2)C1c1ccc(N(C)C)cc1 (configuration not stated),3.8,0.8,4.7,98.9,-7.7,16.4
N#CC1=C(N)N2C(=C(C#N)C13CCN(Cc1ccccc1)CC3)Nc1ccccc12,12.1,33.6*,13.8,99.3,-8.9,18.6
C#CCOCC1CNC(=S)O1 (configuration not stated),.,.,.,104.7,.,.
CC(=O)N(C)/C=C1\Sc2ccccc2C1=O,29.7,?,2.7,105.3,-3.1,76.3*
CC(C)(C)c1cc(/C=N/NC(=O)Cc2nc3ccccc3[nH]2)cc(C(C)(C)C)c1O,12.9,38.8*,10.5,112.2,1.0,29.5
O=C(C[C@H]1C[C@@H]2c3cc(NS(=O)(=O)c4ccccc4)ccc3O[C@@H]2[C@H](CO)O1)N1CCOCC1,.,.,.,96.5,.,.
CCNc1nc(SCC(N)=O)nc2sc3c(c12)CCN(C)C3,.,48.4*,.,104.8,-8.5,.
CCOC(=O)c1sc(N/N=C/c2cc(Br)c(O)c(OC)c2)nc1C,.,27.3*,.,105.9,-9.4,.
O=C(NCc1ccccc1)c1ccc(S(=O)(=O)NCc2ccco2)cc1,.,4.2,.,108.3,-7.4,.
O=C1C2CCCN2C(c2ccco2)N1c1ccc(F)cc1 (configuration not stated),-0.4,-0.3,-18.8,111.6,1.1,0.8
CC(C)N1CCc2c(sc(NC(=O)c3ccc(C(=O)c4ccccc4)cc3)c2C(N)=O)C1,.,63.5*,.,.,-9.8,.
CN(C)/C=C/C1=C([N+](=O)[O-])C(c2cccc([N+](=O)[O-])c2)NC(=O)N1 (configuration not stated),-3.7,-0.5,32.5,87.0,0.3,-8.2
COC(=O)C(C(=O)OC)c1ccc(NC(=O)c2cccc(Cl)c2)cc1,-3.9,5.5,3.0,84.8*,0.8,-3.0
CCOC(=O)CNC(=O)C1(/C=C/c2ccccc2)CC(=O)N1c1ccc(C)cc1 (configuration not stated),.,0.9,.,91.9,-10.3,.
Cn1ncc(Cl)c1C(=O)N1CCC(Cc2ccccc2)CC1,.,?,.,97.3,-11.8,.
CC1CCN(S(=O)(=O)c2ccc3c(c2)c(=O)c(C(=O)NCc2cccs2)cn3C)CC1,-6.1,-1.5,-8.3,83.2*,-2.9,-10.3
CC(C)CC(=O)NN(C)c1nc(-c2ccccc2)nnc1C(F)(F)F,-1.0,-2.3,-16.7,51.8*,-2.4,-1.7
COc1cc(/C=N/N2CCN(C3c4ccccc4-c4ccccc43)CC2)cc(OC)c1OC,-1.7,4.3,3.7,104.4,-0.5,1.9
Cc1ccc(-n2c(O)c(/C=N/Nc3ccc(S(=O)(=O)N4CCOCC4)cc3[N+](=O)[O-])c3ccccc3c2=O)c(C)c1,1.3,5.5,21.0,92.2,-0.7,-1.5
O=C(CN1C(=O)COc2ccc(S(=O)(=O)N3CCCCC3)cc21)NCc1ccc(F)cc1,.,51.1*,.,102.6,-1.4,.
O=C(N/N=C/c1sc(N2CCOCC2)nc1-c1ccccc1)c1ccccc1Cl,2.8,29.9*,-2.5,143.7,5.8,4.3
CC(C)c1[nH]nc2c1C(c1cccnc1)C(C#N)=C(N)O2 (configuration not stated),-0.7,6.9,9.6,94.2,0.9,2.2
Cc1cc(/C=c2/sc3nc4ccccc4n3c2=O)c(C)n1-c1ccccn1,8.1,15.5*,1.3,102.0,-12.1,6.1
Cc1snc(S(=O)(=O)/C(C#N)=N/Nc2cccc(C(F)(F)F)c2)c1C#N,1.7,-1.6,0.8,73.8*,6.2,-6.0
SMILES,Runt-CBFb FRET,RanGTP-Imp inh,Hck Nef HTS,Pemphigus Ab inh,pCIP destab,Runt-SMMHC FRET
CN1C(C(=O)NCc2cccc(Br)c2)CC2Cn3c(nc4cc5ccccc5cc43)C21 (configuration not stated),-3.9,-2.5,26.2,90.5*,7.7,1.8
CC(C)CN1CCN(Cc2nc(C(C)C)cs2)CC1CCO (configuration not stated),-2.3,-2.5,6.2,-8.8*,-9.8,-7.4
CCS(=O)(=O)N1Cc2ccccc2CC1C(=O)Nc1ccc(OC)c(OC)c1 (configuration not stated),.,-2.0,.,.,-2.4,.
CCC(=O)N1CCc2cc(S(=O)(=O)CCC(=O)N3CCN(c4ccc(C(C)=O)cc4)CC3)ccc21,.,-2.0,.,101.1,-8.1,.
O=C(Cc1cccs1)N1CCN=C1SCc1cccc(F)c1,-1.8,0.4,16.6,90.8,-8.0,0.3
O=C1C/C(=C\c2c(F)cccc2Cl)N2CCC1CC2,-0.7,52.7*,12.7,100.5,-2.4,-4.9
Cc1cccc(/N=C/c2sc3ccccc3c2O)n1,-1.0,32.7*,4.8,93.5,-11.7,-1.3
CCc1nnc(NC(=O)CSc2ncnc3c2oc2ccccc23)s1,-6.0,?,1.8,-17.4*,-3.0,-8.0
CC[C@]1(C(=O)OC)[C@H]2C(=O)N(C)C(=O)[C@H]2[C@H]2CN=C(SCC3CC3)N21,.,.,.,97.3,.,.
C=CCSc1nc(N2CCOCC2)c2c(c1C#N)CC(C)(C)N(C)C2,16.0,?,18.9,104.1,0.6,12.3
O=C(NCCCO)c1ccc2nc(-c3ccco3)c(-c3ccco3)nc2c1,7.7,.,30.5,36.3*,-32.5,-26.8
CC(=O)N1CCc2c(sc(NC(=O)c3cccc(N4C(=O)CCC4=O)c3)c2C(N)=O)C1,.,4.1,.,96.1,-2.6,.
Cc1ccc(-c2nnc(N3CC(C)OC(C)C3)c3ccccc23)cc1 (configuration not stated),-2.0,5.5,26.1,106.5,-8.1,-7.1
Cc1cc(-c2cccc([N+](=O)[O-])c2)nc2ccc3ccccc3c12,1.9,0.0,0.1,-1.4*,4.6,5.4
CCCCN(CC)CCCNC(=O)c1ccc(CS(=O)(=O)c2ccccc2C)o1,.,-3.3,.,85.3,-6.3,.
O=C(Oc1ccc(OC(=O)N2CCCCC2)cc1)c1ccccc1,0.3,4.9,7.8,67.5*,-2.8,-0.2
COc1ccc(N2CC(C(=O)N[C@@H](CC(C)C)C(=O)NC3CCCC3)CC2=O)cc1 (some centres not stated),.,-1.2,.,101.9,8.2,.
CCOC(=O)c1c(Nc2ccccc2)sc(/C=C2\C=Nc3ccccc32)c1O,-47.8,42.6*,1.1,103.6,-10.5,-49.6
O=C(Nc1nc(-c2ccc(S(=O)(=O)N3CCCC3)cc2)cs1)c1ccco1,1.8,-1.1,-0.7,91.5,-12.9,1.5
CCN1CCc2c(sc(NC(=O)c3ccc(S(=O)(=O)N(C)CC4CCCO4)cc3)c2C(N)=O)C1 (configuration not stated),.,48.3*,.,104.6,-17.8,.
CN(CC(=O)Nc1ccccc1Br)C(=O)c1cc(S(=O)(=O)N(C)C)ccc1N1CCCC1,.,-1.6,.,103.5,.,.

# Screening results (PubChem BioAssay)
